Assay results taken from ChEMBL document CHEMBL5724801, “EUbOPEN Chemogenomics Library - Multiplex” (2024).
Several values for one entry are separate records, joined by “and”; a condition that tells them apart may be missing. Equal values may be shown once.

Tested on: HEK-293T
Test: Multiplex assay against HEK293T
Type: toxicity, cell-based
Conditions: human
Outline: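 Cells were classed with CellPathfinder machine-learning gating, first as Hoechst high-intensity objects or normal cells, then (normal cells) as healthy, pyknosed or fragmented nuclei, and finally (pyknosed cells) as mitotic or apoptotic. Staining of live cells at seeding used Hoechst33342, BioTracker Green Microtubule Cytoskeleton Dye, MitoTracker Red and Annexin V Alexa Fluor 680, with imaging on a CQ1 microscope at 37°C and 5% CO2 after compound addition. Tubulin, mitochondrial-mass and membrane-permeability phenotypes are per cents of healthy-nucleus cells.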

[1] = 12 h, 1 µM, compound concentration 1 uM
[2] = 12 h, 10 µM, compound concentration 10 uM
[3] = 24 h, 1 µM, compound concentration 1 uM
[4] = 24 h, 10 µM, compound concentration 10 uM
[5] = 48 h, 1 µM, compound concentration 1 uM
[6] = 48 h, 10 µM, compound concentration 10 uM

O=S(=O)(c1ccccc1)c1cnc2c(N3CCNCC3)cccc2c1 [INTEPIRDINE]
Population Apoptotic (%) [1]: 40% and 50%
Population Fragmented Nuclei (%) [1]: 7%
Population Healthy Nuclei (%) [1]: 80% and 74%
Population Hoechst High Intensity Objects (%) [1]: 7% and 10%
Population Membrane Permeable-Phenotype (%) [1]: 0%
Population Mitochondria Different-Phenotype (%) [1]: 54% and 69%
Population Mitotic Cells (%) [1]: 60% and 50%
Population Normal (%) [1]: 92% and 89%
Population Pyknosed Nuclei (%) [1]: 12% and 17%
Population Tubulin-Different-Phenotype (%) [1]: 43% and 23%
Total Cell Count [1]: 403 and 336
Population Apoptotic (%) [2]: 51% and 46%
Population Fragmented Nuclei (%) [2]: 8% and 4%
Population Healthy Nuclei (%) [2]: 72% and 79%
Population Hoechst High Intensity Objects (%) [2]: 10% and 7%
Population Membrane Permeable-Phenotype (%) [2]: 0%
Population Mitochondria Different-Phenotype (%) [2]: 70% and 76%
Population Mitotic Cells (%) [2]: 48% and 53%
Population Normal (%) [2]: 89% and 92%
Population Pyknosed Nuclei (%) [2]: 18% and 15%
Population Tubulin-Different-Phenotype (%) [2]: 58% and 50%
Total Cell Count [2]: 326 and 349
Population Apoptotic (%) [3]: 28% and 58%
Population Fragmented Nuclei (%) [3]: 6% and 7%
Population Healthy Nuclei (%) [3]: 80% and 85%
Population Hoechst High Intensity Objects (%) [3]: 5%
Population Membrane Permeable-Phenotype (%) [3]: 0%
Population Mitochondria Different-Phenotype (%) [3]: 35% and 43%
Population Mitotic Cells (%) [3]: 71% and 41%
Population Normal (%) [3]: 94%
Population Pyknosed Nuclei (%) [3]: 12% and 7%
Population Tubulin-Different-Phenotype (%) [3]: 26% and 14%
Total Cell Count [3]: 530 and 416
Population Apoptotic (%) [4]: 52% and 51%
Population Fragmented Nuclei (%) [4]: 11% and 9%
Population Healthy Nuclei (%) [4]: 75% and 82%
Population Hoechst High Intensity Objects (%) [4]: 6% and 4%
Population Membrane Permeable-Phenotype (%) [4]: 0%
Population Mitochondria Different-Phenotype (%) [4]: 50% and 61%
Population Mitotic Cells (%) [4]: 47% and 48%
Population Normal (%) [4]: 93% and 95%
Population Pyknosed Nuclei (%) [4]: 12% and 8%
Population Tubulin-Different-Phenotype (%) [4]: 33% and 42%
Total Cell Count [4]: 439 and 458
Population Apoptotic (%) [5]: 17% and 25%
Population Fragmented Nuclei (%) [5]: 12% and 13%
Population Healthy Nuclei (%) [5]: 80% and 79%
Population Hoechst High Intensity Objects (%) [5]: 4% and 3%
Population Membrane Permeable-Phenotype (%) [5]: 1% and 0%
Population Mitochondria Different-Phenotype (%) [5]: 25% and 26%
Population Mitotic Cells (%) [5]: 82% and 75%
Population Normal (%) [5]: 95% and 96%
Population Pyknosed Nuclei (%) [5]: 7% and 6%
Population Tubulin-Different-Phenotype (%) [5]: 16% and 12%
Total Cell Count [5]: 866 and 641
Population Apoptotic (%) [6]: 40% and 18%
Population Fragmented Nuclei (%) [6]: 14% and 11%
Population Healthy Nuclei (%) [6]: 75% and 82%
Population Hoechst High Intensity Objects (%) [6]: 4%
Population Membrane Permeable-Phenotype (%) [6]: 0%
Population Mitochondria Different-Phenotype (%) [6]: 45% and 38%
Population Mitotic Cells (%) [6]: 59% and 81%
Population Normal (%) [6]: 95%
Population Pyknosed Nuclei (%) [6]: 10% and 5%
Population Tubulin-Different-Phenotype (%) [6]: 30% and 27%
Total Cell Count [6]: 606 and 673

C=C(C)[C@H]1CN[C@H](C(=O)O)[C@H]1CC(=O)O [KAINIC ACID]
Population Apoptotic (%) [1]: 11.5% and 6.48%
Population Fragmented Nuclei (%) [1]: 2.06% and 6.54%
Population Healthy Nuclei (%) [1]: 64.6% and 22.88%
Population Hoechst High Intensity Objects (%) [1]: 0%
Population Membrane Permeable-Phenotype (%) [1]: 0.91% and 0%
Population Mitochondria Different-Phenotype (%) [1]: 37.44% and 14.29%
Population Mitotic Cells (%) [1]: 88.5% and 93.52%
Population Normal (%) [1]: 100%
Population Pyknosed Nuclei (%) [1]: 33.33% and 70.59%
Total Cell Count [1]: 339 and 153
Population Apoptotic (%) [2]: 12.5% and 13.33%
Population Fragmented Nuclei (%) [2]: 12.27% and 2.55%
Population Hoechst High Intensity Objects (%) [2]: 0.26% and 0%
Population Membrane Permeable-Phenotype (%) [2]: 0%
Population Mitochondria Different-Phenotype (%) [2]: 22.58% and 24.24%
Population Mitotic Cells (%) [2]: 87.5% and 86.67%
Population Normal (%) [2]: 99.74% and 100%
Total Cell Count [2]: 384 and 157
Population Apoptotic (%) [3]: 14% and 18.07%
Population Fragmented Nuclei (%) [3]: 2.44% and 4.97%
Population Healthy Nuclei (%) [3]: 77.19% and 43.48%
Population Hoechst High Intensity Objects (%) [3]: 0%
Population Membrane Permeable-Phenotype (%) [3]: 0.79% and 1.43%
Population Mitochondria Different-Phenotype (%) [3]: 12.14% and 7.14%
Population Mitotic Cells (%) [3]: 86% and 81.93%
Population Normal (%) [3]: 100%
Population Pyknosed Nuclei (%) [3]: 20.37% and 51.55%
Population Tubulin-Different-Phenotype (%) [3]: 8.97% and 5.71%
Population Apoptotic (%) [4]: 9.33% and 14.16%
Population Fragmented Nuclei (%) [4]: 9.95% and 0%
Population Healthy Nuclei (%) [4]: 77.19% and 40.84%
Population Hoechst High Intensity Objects (%) [4]: 0%
Population Membrane Permeable-Phenotype (%) [4]: 0.22% and 0%
Population Mitochondria Different-Phenotype (%) [4]: 11.33% and 7.69%
Population Mitotic Cells (%) [4]: 90.67% and 85.84%
Population Normal (%) [4]: 100%
Population Tubulin-Different-Phenotype (%) [4]: 4.89% and 1.28%
Population Apoptotic (%) [5]: 7.41% and 12.12%
Population Fragmented Nuclei (%) [5]: 6.01% and 2.75%
Population Healthy Nuclei (%) [5]: 85.97% and 71.37%
Population Hoechst High Intensity Objects (%) [5]: 0.07% and 0%
Population Membrane Permeable-Phenotype (%) [5]: 5.09% and 4.4%
Population Mitochondria Different-Phenotype (%) [5]: 10.62% and 17.03%
Population Mitotic Cells (%) [5]: 92.59% and 87.88%
Population Normal (%) [5]: 99.93% and 100%
Population Apoptotic (%) [6]: 13.71% and 22.5%
Population Fragmented Nuclei (%) [6]: 7.14% and 1.13%
Population Healthy Nuclei (%) [6]: 83.02% and 68.8%
Population Hoechst High Intensity Objects (%) [6]: 0% and 0.75%
Population Membrane Permeable-Phenotype (%) [6]: 4.88% and 2.19%
Population Mitochondria Different-Phenotype (%) [6]: 10.71% and 14.75%
Population Mitotic Cells (%) [6]: 86.29% and 77.5%
Population Normal (%) [6]: 100% and 99.25%
